Compound activity: PubChem, The Scripps Research Institute Molecular Screening Center
Only some compounds are listed: those with a hit (about 3.1% of all), similar ones and a draw of the others.
ABHD5 PLIN5 PPI = ABHD5-PLIN5 interaction inhibitors, primary screen, cell lysate, split luciferase complementation, luminescence. AID 602281, 2012. inhibition, % at 4 µM. 360,000 tested, 0.78% active. Perilipin-5 (Homo sapiens) + 1-acylglycerol-3-phosphate O-acyltransferase ABHD5 (Homo …. Split G. princeps luciferase complementation, 4 h;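 active = inhibition above the mean inhibition across every tested compound plus 3 SD, cut at about 22% in these data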;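 note: 0% = DMSO only wells and the 100% control is not disclosed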
Target sequence (Q00G26 whole entry, looked up): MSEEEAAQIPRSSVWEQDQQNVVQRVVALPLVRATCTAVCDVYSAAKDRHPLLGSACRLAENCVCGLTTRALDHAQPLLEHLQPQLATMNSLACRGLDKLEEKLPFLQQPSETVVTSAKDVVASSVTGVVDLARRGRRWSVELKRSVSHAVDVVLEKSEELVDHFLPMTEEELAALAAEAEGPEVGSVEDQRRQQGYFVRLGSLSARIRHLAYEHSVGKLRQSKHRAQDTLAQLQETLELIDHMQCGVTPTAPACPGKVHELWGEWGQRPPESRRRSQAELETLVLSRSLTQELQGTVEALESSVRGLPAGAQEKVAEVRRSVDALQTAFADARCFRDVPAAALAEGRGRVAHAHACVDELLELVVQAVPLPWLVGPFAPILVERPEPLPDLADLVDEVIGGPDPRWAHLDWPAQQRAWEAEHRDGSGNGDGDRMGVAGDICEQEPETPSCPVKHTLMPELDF
Target sequence (Q8WTS1 whole entry, looked up): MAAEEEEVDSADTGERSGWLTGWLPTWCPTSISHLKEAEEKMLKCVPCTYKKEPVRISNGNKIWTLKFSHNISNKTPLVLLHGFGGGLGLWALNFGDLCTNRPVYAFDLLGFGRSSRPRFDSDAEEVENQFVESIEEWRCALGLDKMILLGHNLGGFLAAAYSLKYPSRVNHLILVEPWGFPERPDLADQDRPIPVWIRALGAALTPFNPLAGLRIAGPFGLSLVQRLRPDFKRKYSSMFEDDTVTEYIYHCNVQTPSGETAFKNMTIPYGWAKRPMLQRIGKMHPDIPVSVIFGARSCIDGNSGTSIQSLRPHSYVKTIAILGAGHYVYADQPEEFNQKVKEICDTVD
MBD2 DNA inh = inhibitors of MBD2 binding to methylated DNA, primary screen, biochemical, TR-FRET, DNA-binding domain, human; inhibition, % at 4.4 µM; Methyl-CpG-binding domain protein 2 (Homo sapiens), Q9UBB5; MBD2 binding to methylated oligonucleotide; 370,000 tested, 0.31% active; in the data active = inhibition above about 13%
LEDGF integ inh = blockers of LEDGF/p75-dependent integrase strand transfer – biochemical, TR-FRET, high throughput, primary screen | HIV-1 integrase (with human LEDGF/p75) | TR-FRET IN-LEDGF/p75 DNA integration, Eu/Cy5 | inhibition, % at 3.7 µM | 370,000 tested, 0.64% active;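 active = inhibition above the screen-wide mean plus 3 SD, cut at about 13% in these data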;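 note: signal is the Cy5 over europium emission ratio at 671 and 618 nm; 0% = plate median of compound wells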
UHRF1 MBD2 ctr = UHRF1 methylated DNA binding inhibitors, primary screen, counter-screen for MBD2 inhibitor project, biochemical, TR-FRET, human UHRF1, single concentration; E3 ubiquitin-protein ligase UHRF1 (Homo sapiens), Q96T88; UHRF1 binding to methylated oligo; inhibition, % at 4.4 µM; 370,000 tested, 0.75% active; AID 687016, 2013;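 note: UHRF1 SRA domain binding a hemimethylated CpG hairpin DNA probe; 0% = median of test compound wells and 100% = reference inhibitor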
PRMT1 FP inh = PRMT1 methyltransferase inhibitors, primary screen, biochemical, fluorescence polarization. Protein arginine N-methyltransferase 1 (Homo sapiens), Q99873. recombinant PRMT1, activity-based probe fluorescence polarization. inhibition, % at 2.79 µM. 370,000 tested, 1.3% active. AID 652257, 2013;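 active = inhibition above about 21% made by adding two undisclosed values, limit read from the data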
RBBP9 inh = human RBBP9 inhibitors, primary screen, biochemical, fluorescence polarization, FP-Rh probe, HTS; Serine hydrolase RBBP9 (Homo sapiens), O75884; 220,000 tested, 0.2% active; inhibition, % at 7.94 µM; recombinant RBBP9;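 active = inhibition above the campaign mean of all tested compounds plus 3 SD, cut at about 14% in these data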;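 note: plate controls were DMSO wells with RBBP9 for no effect and wells lacking RBBP9 protein for full effect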
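Test system: recombinant human RBBP9; Timing: 30 min then 45 min, 25 °C; Detection: fluorescence polarization; Control set: RBBP9 with DMSO as uninhibited control, no-protein wells as full inhibition; Compound dosing: one concentration, 7.94 µM nominal, 0.794% DMSO; Probe or stimulus: FP-Rh activity-based probe, 375 nM before mixing.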
PRMT1 confirm = PRMT1 methyltransferase inhibitors, confirmation, biochemical, fluorescence polarization, triplicate; recombinant His-PRMT1, activity-based probe fluorescence polarization; shares compounds with PRMT1 FP inh; inhibition, % at 2.79 µM; 3,300 tested, 42% active; AID 687036, 2013;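 active = mean inhibition across replicates above the hit cutoff derived for the earlier primary screen, cut at about 22% in these data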
UHRF1 ctr MBD2 = UHRF1 methylated DNA binding inhibitors, counter-screen for MBD2 inhibitor project, biochemical, TR-FRET, human UHRF1; shares compounds with MBD2 DNA inh; inhibition, % at 4.4 µM; UHRF1 binding to methylated oligonucleotide; 1,000 tested, 25% active;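 note: UHRF1 SRA domain binding a labeled hemimethylated CpG hairpin DNA; 0% = vehicle only and 100% = reference inhibitor with vehicle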
MBD2 DBD conf = inhibitors of MBD2 binding to methylated DNA, confirmation, biochemical, TR-FRET, DNA-binding domain, human; TR-FRET MBD2-DBD binding to methylated oligonucleotide; inhibition, % at 4.4 µM; 1,000 tested, 26% active; shares compounds with MBD2 DNA inh; AID 720531, 2013; in the data active = inhibition above about 14%
IN multimer act = HIV-1 IN multimer formation enhancers, counter-screen for LEDGF/p75 integration inhibitor project, biochemical, TR-FRET; shares compounds with LEDGF integ inh; TR-FRET HIV-1 integrase multimerization; activation, % at 7.7 µM; 2,000 tested, 17% active; AID 1053131, 2014; in the data active = activation above about 8.9%
TRFRET interf = TR-FRET optical interference artefacts, confirmation, artefact control for LEDGF/p75-dependent integration inhibitor project, biochemical, HIV-1 IN multimerization; shares compounds with LEDGF integ inh; TR-FRET optical interference counterscreen; inhibition, % at 7.7 µM; 2,000 tested, under 10 active;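 active = inhibition above the mean over all tested compounds plus 3 SD, which no compound reached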;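 note: 0% = integrase with antibodies and DMSO and 100% = antibodies without integrase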
LEDGF integ conf = inhibitors of HIV-1 IN-LEDGF/p75 DNA integration, confirmation, biochemical, TR-FRET. inhibition, % at 3.7 µM. 2,000 tested, 36% active. TR-FRET LEDGF/p75-dependent HIV-1 integration. AID 1053136, 2014. shares compounds with LEDGF integ inh; in the data active = inhibition above about 14%
Numbers without * were called inactive. Cut-off read from the data, not from the text of the source, unless noted: active = inhibition above about 21%; inactive = the rest.

Results for Cc1ccc(C)c(-n2c3nc(=O)[nH]c(=O)c-3cc3cc([N+](=O)[O-])ccc32)c1 ?
ABHD5 PLIN5 PPI: 16; MBD2 DNA inh: -4; LEDGF integ inh: 21*; UHRF1 MBD2 ctr: 10; PRMT1 FP inh: 26*; RBBP9 inh: 7; PRMT1 confirm: 6; IN multimer act: -3; TRFRET interf: 10; LEDGF integ conf: 21*

Results for CCCOC(=O)c1ccc(Oc2c(-c3ccc(O)cc3O)n[nH]c2C)cc1 ?
ABHD5 PLIN5 PPI: 3; MBD2 DNA inh: 4; LEDGF integ inh: -1; UHRF1 MBD2 ctr: -3; PRMT1 FP inh: 2; RBBP9 inh: -5

What do the screens show for `COc1ccc(Cn2ccc3ccc(-c4ccc5ccn(Cc6ccc(C#N)cc6)c5c4)cc32)cc1`?
MBD2 DNA inh: 6; LEDGF integ inh: -1; UHRF1 MBD2 ctr: 1; PRMT1 FP inh: -4

Results for CCOC(=O)C(C)N1C(=O)S/C(=C\c2ccc(-c3ccccc3C(=O)O)o2)C1=O (stereo not drawn) ?
ABHD5 PLIN5 PPI: 6; MBD2 DNA inh: 31*; LEDGF integ inh: 18*; UHRF1 MBD2 ctr: 55*; PRMT1 FP inh: 29*; PRMT1 confirm: 4; UHRF1 ctr MBD2: 49*; MBD2 DBD conf: 16*; IN multimer act: 6; TRFRET interf: -20; LEDGF integ conf: 18*

How did CC(=O)c1ccc(NC(=O)C(C)OC(=O)/C=C/c2ccco2)cc1 (stereo not drawn) do in these assays?
ABHD5 PLIN5 PPI: 6; MBD2 DNA inh: -8; LEDGF integ inh: 19*; UHRF1 MBD2 ctr: 6; PRMT1 FP inh: 31*; PRMT1 confirm: 1; IN multimer act: 1; TRFRET interf: -6; LEDGF integ conf: 3

How did CNc1ccc(Br)cc(C(=O)/C=C/c2cccc(Cl)c2Cl)c1=O do in these assays?
ABHD5 PLIN5 PPI: 20; MBD2 DNA inh: -1; LEDGF integ inh: 15*; UHRF1 MBD2 ctr: 5; PRMT1 FP inh: 25*; RBBP9 inh: -5; PRMT1 confirm: 13; IN multimer act: 0; TRFRET interf: -1; LEDGF integ conf: 21*

What do the screens show for `CCN1CCCCC(NC(=O)c2cccc(C(F)(F)F)c2)C1=O` (stereo not drawn)?
MBD2 DNA inh: 0; LEDGF integ inh: 1; UHRF1 MBD2 ctr: -2; PRMT1 FP inh: 3

What do the screens show for `C[n+]1c2cc(N)ccc2cc2ccc(N)cc21`?
ABHD5 PLIN5 PPI: -22; MBD2 DNA inh: 0; LEDGF integ inh: 40*; UHRF1 MBD2 ctr: -322; PRMT1 FP inh: 147*; PRMT1 confirm: 142*; IN multimer act: 20*; TRFRET interf: -70; LEDGF integ conf: 45*

What do the screens show for `O=C(O)CCN1C(=O)/C(=C/c2ccc(-c3nc4ccccc4s3)o2)SC1=S`?
ABHD5 PLIN5 PPI: -4; MBD2 DNA inh: 4; LEDGF integ inh: 17*; UHRF1 MBD2 ctr: 15; PRMT1 FP inh: 69*; RBBP9 inh: -8; PRMT1 confirm: 23*; IN multimer act: 2; TRFRET interf: -10; LEDGF integ conf: 16*

What do the screens show for `Cc1ccc(NC(=O)CSc2nnc(C)c(=O)n2N)cc1Cl`?
ABHD5 PLIN5 PPI: -5; MBD2 DNA inh: 2; LEDGF integ inh: -7; UHRF1 MBD2 ctr: -1; PRMT1 FP inh: 5

Results for O=[N+]([O-])c1ccccc1-c1ccc(C(=S)N2CCCC2)o1 ?
ABHD5 PLIN5 PPI: -35; MBD2 DNA inh: -4; LEDGF integ inh: 10; UHRF1 MBD2 ctr: -2; PRMT1 FP inh: 39*; RBBP9 inh: -3; PRMT1 confirm: 8

What do the screens show for `O=C(O)C(c1ccccc1)N1C(=O)/C(=C\c2ccc(O)c(O)c2)SC1=S` (stereo not drawn)?
ABHD5 PLIN5 PPI: -2; MBD2 DNA inh: -2; LEDGF integ inh: 23*; UHRF1 MBD2 ctr: 1; PRMT1 FP inh: 39*; PRMT1 confirm: 45*; IN multimer act: 8; TRFRET interf: -41; LEDGF integ conf: 51*

How did CC(C)[C@H]1COc2c3ccccc3nn21 do in these assays?
MBD2 DNA inh: -5; LEDGF integ inh: 3; UHRF1 MBD2 ctr: -3; PRMT1 FP inh: -2

Results for O=c1c2c(-c3ccco3)csc2nc(SCc2cn3cccnc3n2)n1-c1ccccc1 ?
ABHD5 PLIN5 PPI: 48*; MBD2 DNA inh: 7; LEDGF integ inh: 27*; UHRF1 MBD2 ctr: 32*; PRMT1 FP inh: 37*; RBBP9 inh: -5; PRMT1 confirm: 1; IN multimer act: 2; TRFRET interf: -8; LEDGF integ conf: 22*

How did COc1ccccc1OCC(=O)N/N=C/C=C/c1ccc([N+](=O)[O-])o1 do in these assays?
ABHD5 PLIN5 PPI: 7; MBD2 DNA inh: 9; LEDGF integ inh: 38*; UHRF1 MBD2 ctr: 35*; PRMT1 FP inh: 25*; RBBP9 inh: 0; PRMT1 confirm: 9; IN multimer act: 11*; TRFRET interf: -57; LEDGF integ conf: 46*
